Laboratory results taken from paper PMC9817006 (Journal of psychopharmacology (Oxford, England), 2022).

What was measured:
ICR mice = experiment: Hot-plate test; type: in vivo
Method in brief: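 Hot plate at 55.0 °C, mouse confined in a 10 cm glass cylinder. Two control latencies taken ≥10 min apart; endpoint is a jump or paw lick. ICR mice (6/group) given test compound s.c. (0.001–0.5 mg/kg) or saline and tested 5–120 min post-dose. %MPE = (test−control)/(40−control)×100.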

C57BL/6J mice = experiment: Tail-flick test; type: in vivo; settings: 0.5 mg/kg s.c., 5-120 min
Method in brief: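 Tail-flick test. A control latency (2–4 sec) was measured for each mouse before dosing, with a 10 sec maximum. Mice (n=6/group) received saline or test compound 0.5 mg/kg s.c. and were tested at 5, 10, 15, 30, 60 and 120 min. %MPE = ((test−control)/(10−control)) × 100.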

## Ic1cncc(OC[C@@H]2CCN2)c1 [5IA, 5-Iodo-A-85380]
ICR mice; 0.001 mg/kg s.c., 5 min after injection
  Antinociceptive response, hot-plate test: 8 ± 3 % MPE
ICR mice; 0.001 mg/kg s.c., 10 min after injection
  Antinociceptive response, hot-plate test: 10 ± 3 % MPE
ICR mice; 0.001 mg/kg s.c., 15 min after injection
  Antinociceptive response, hot-plate test: 10 ± 5 % MPE
ICR mice; 0.001 mg/kg s.c., 30 min after injection
  Antinociceptive response, hot-plate test: 4 ± 3 % MPE
ICR mice; 0.001 mg/kg s.c., 60 min after injection
  Antinociceptive response, hot-plate test: 8 ± 5 % MPE
ICR mice; 0.001 mg/kg s.c., 120 min after injection
  Antinociceptive response, hot-plate test: 11 ± 5 % MPE
ICR mice; 0.01 mg/kg s.c., 5 min after injection
  Antinociceptive response, hot-plate test: 9 ± 3 % MPE
ICR mice; 0.01 mg/kg s.c., 10 min after injection
  Antinociceptive response, hot-plate test: 7 ± 3 % MPE
ICR mice; 0.01 mg/kg s.c., 15 min after injection
  Antinociceptive response, hot-plate test: 7 ± 3 % MPE
ICR mice; 0.01 mg/kg s.c., 30 min after injection
  Antinociceptive response, hot-plate test: 5 ± 3 % MPE
ICR mice; 0.01 mg/kg s.c., 60 min after injection
  Antinociceptive response, hot-plate test: 13 ± 6 % MPE
ICR mice; 0.01 mg/kg s.c., 120 min after injection
  Antinociceptive response, hot-plate test: 5 ± 3 % MPE
ICR mice; 0.1 mg/kg s.c., 5 min after injection
  Antinociceptive response, hot-plate test: 7 ± 2 % MPE
ICR mice; 0.1 mg/kg s.c., 10 min after injection
  Antinociceptive response, hot-plate test: 6 ± 3 % MPE
ICR mice; 0.1 mg/kg s.c., 15 min after injection
  Antinociceptive response, hot-plate test: 3 ± 2 % MPE
ICR mice; 0.1 mg/kg s.c., 30 min after injection
  Antinociceptive response, hot-plate test: 0 ± 0 % MPE
ICR mice; 0.1 mg/kg s.c., 60 min after injection
  Antinociceptive response, hot-plate test: 8 ± 4 % MPE
ICR mice; 0.1 mg/kg s.c., 120 min after injection
  Antinociceptive response, hot-plate test: 14 ± 6 % MPE
ICR mice; 0.5 mg/kg s.c., 5 min after injection
  Antinociceptive response, hot-plate test: 17 ± 5 % MPE
ICR mice; 0.5 mg/kg s.c., 10 min after injection
  Antinociceptive response, hot-plate test: 11 ± 8 % MPE
ICR mice; 0.5 mg/kg s.c., 15 min after injection
  Antinociceptive response, hot-plate test: 18 ± 9 % MPE
ICR mice; 0.5 mg/kg s.c., 30 min after injection
  Antinociceptive response, hot-plate test: 10 ± 6 % MPE
ICR mice; 0.5 mg/kg s.c., 60 min after injection
  Antinociceptive response, hot-plate test: 11 ± 7 % MPE
ICR mice; 0.5 mg/kg s.c., 120 min after injection
  Antinociceptive response, hot-plate test: 11 ± 4 % MPE
ICR mice; 0.001-0.5 mg/kg s.c., 5-120 min
  Effect on acute thermal antinociception, hot plate test (in words): no significant effect of 5IA on acute thermal antinociception in the hot plate test
C57BL/6J mice
  Effect on acute thermal antinociception, tail-flick test (in words): no significant effect of 5IA on acute thermal antinociception in the hot plate or tail-flick test
